What is called pIC50 is −log10 of the IC50, conventionally taken in molar units. A word on the DC50: it is the concentration giving 50% degradation.

The values below come from ChEMBL document CHEMBL4219028, “Development of Protein Degradation Inducers of Androgen Receptor by Conjugation of Androgen Receptor Ligands and Inhibitor of Apoptosis Protein Ligands” (J Med Chem, 2018).

pIC50: −log10 of the molar value. Active and inactive are the calls of the source. The calls are words filed in the database; no cut-off is given here.

Assay [1] deals with T1, Androgen receptor/Baculoviral IAP repeat-containing protein 2 (Homo sapiens, UniProt P10275+Q13490). Briefly: Induction of AR/cIAP1 interaction in human 22Rv1 cells assessed as ubiquitin proteasome system mediated androgen receptor protein degradation at 1 to 3 uM after 6 hrs by Western blot analysis. In kind it is cell-based. The essentials:
(§1)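 22Rv1 cells were treated with compound, or with separate ligands (30 μM or 3 μM each), for 6 h. Lysates in SDS buffer (0.1 M Tris pH 8.0, 1% SDS) were normalized by BCA, run on SDS-PAGE and immunoblotted. AR/GAPDH ratio was normalized to vehicle as 100. DC50 is the concentration giving 50% AR reduction; means ± SD, n = 3; t-test against vehicle.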
For orientation: In western blotting, separated proteins are transferred to a membrane and probed.
Target sequence in this assay (Q13490 whole entry, looked up, one chain of several): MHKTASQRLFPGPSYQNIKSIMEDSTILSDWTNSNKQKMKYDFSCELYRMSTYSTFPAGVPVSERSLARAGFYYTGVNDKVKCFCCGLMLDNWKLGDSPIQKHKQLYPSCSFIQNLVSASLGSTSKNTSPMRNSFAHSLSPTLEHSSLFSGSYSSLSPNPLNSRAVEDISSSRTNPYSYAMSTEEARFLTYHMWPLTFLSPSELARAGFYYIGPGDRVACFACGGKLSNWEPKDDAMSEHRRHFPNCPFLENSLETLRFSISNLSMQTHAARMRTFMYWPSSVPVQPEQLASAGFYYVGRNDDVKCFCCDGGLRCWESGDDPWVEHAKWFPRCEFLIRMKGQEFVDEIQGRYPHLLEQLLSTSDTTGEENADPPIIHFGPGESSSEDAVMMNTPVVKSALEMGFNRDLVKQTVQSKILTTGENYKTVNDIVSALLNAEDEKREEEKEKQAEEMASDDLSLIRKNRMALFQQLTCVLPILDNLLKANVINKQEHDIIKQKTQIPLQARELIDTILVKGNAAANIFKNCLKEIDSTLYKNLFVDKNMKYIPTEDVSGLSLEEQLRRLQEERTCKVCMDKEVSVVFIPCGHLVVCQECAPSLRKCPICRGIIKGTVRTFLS

Assay [2] deals with T2, Androgen receptor (Homo sapiens, UniProt P10275).
T2 sequence (P10275 whole entry): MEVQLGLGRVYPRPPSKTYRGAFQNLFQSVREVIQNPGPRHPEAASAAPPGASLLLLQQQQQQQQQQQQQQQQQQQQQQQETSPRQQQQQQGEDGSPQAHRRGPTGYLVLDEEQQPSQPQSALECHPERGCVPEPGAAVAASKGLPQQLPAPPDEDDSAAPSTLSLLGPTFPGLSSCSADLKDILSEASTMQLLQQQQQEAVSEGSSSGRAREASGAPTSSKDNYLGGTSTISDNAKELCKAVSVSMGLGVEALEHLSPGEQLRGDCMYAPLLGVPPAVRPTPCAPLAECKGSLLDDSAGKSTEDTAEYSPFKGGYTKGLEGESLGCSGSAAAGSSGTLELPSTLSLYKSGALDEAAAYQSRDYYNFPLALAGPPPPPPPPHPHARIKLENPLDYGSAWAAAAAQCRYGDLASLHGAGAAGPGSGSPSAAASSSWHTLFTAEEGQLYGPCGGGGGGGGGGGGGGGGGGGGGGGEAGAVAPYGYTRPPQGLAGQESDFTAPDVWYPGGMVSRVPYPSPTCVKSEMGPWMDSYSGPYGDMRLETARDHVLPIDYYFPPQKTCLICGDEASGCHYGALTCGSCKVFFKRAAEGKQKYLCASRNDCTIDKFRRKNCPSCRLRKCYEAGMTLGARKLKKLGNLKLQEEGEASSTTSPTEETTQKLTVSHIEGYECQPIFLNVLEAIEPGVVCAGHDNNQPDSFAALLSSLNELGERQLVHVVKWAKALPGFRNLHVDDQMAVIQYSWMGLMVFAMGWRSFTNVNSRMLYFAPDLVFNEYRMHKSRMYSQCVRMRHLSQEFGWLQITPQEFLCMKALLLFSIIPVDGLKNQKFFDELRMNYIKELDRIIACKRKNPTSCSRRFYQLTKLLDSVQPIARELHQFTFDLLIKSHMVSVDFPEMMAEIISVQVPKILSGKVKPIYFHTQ
Briefly: Binding affinity to androgen receptor (unknown origin). The essentials:
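Wild-type AR expressed by transfection of FreeStyle293F cells (48 h shaking at 37 °C), then lysed by freeze-thaw in TEGM buffer (pH 7.2, molybdate, DTT). Cleared lysate incubated with [3H]mibolerone (final 3 nM) plus test compound at 4 °C for 3 h. Bound and free separated by dextran/charcoal, bound counted, and % inhibition calculated. IC50 taken from three separate experiments.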

Assay [3] deals with T2, Androgen receptor. The experiment in a line: Displacement of [17-alpha-methyl-H-3] mibolerone from wild-type androgen receptor (unknown origin) expressed in human Freestyle293F cells measured after 3 hrs. In kind it is cell-based. In a few lines:
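Wild-type AR was expressed in FreeStyle293F cells (pcDNA3.1, 48 h, 37 °C, 8% CO2). Cells were lysed in TEGM buffer (pH 7.2, molybdate, DTT) by freeze–thaw, and the supernatant from 228,000g spin was used. Lysate was incubated with 3 nM (final) [3H]mibolerone plus compound at 4 °C for 3 h. Bound and free were separated by dextran/charcoal and bound counts gave % inhibition; IC50 from three experiments.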

Assay [4] has as its target T1, Androgen receptor/Baculoviral IAP repeat-containing protein 2. Briefly: Induction of AR/cIAP1 interaction in human 22Rv1 cells assessed as ubiquitin proteasome system mediated androgen receptor protein degradation by Western blot analysis.
Target sequence in this assay (Q13490 whole entry, one chain of several): as the sequence (Q13490 whole entry, looked up, one chain of several) above
For assay [5] the target is unchanged. Briefly: Induction of AR/cIAP1 interaction in human 22Rv1 cells assessed as ubiquitin proteasome system mediated androgen receptor protein degradation after 6 hrs by Western blot analysis. Format: cell-based. The essentials:
as §1
Target sequence in this assay (Q13490 whole entry, looked up, one chain of several): as the sequence (Q13490 whole entry, looked up, one chain of several) above

The target is the same in assay [6]. The experiment in a line: Induction of AR/cIAP1 interaction in human 22Rv1 cells assessed as ubiquitin proteasome system mediated androgen receptor protein degradation at 30 uM after 6 hrs by Western blot analysis. In kind it is cell-based. The essentials:
as §1
Target sequence in this assay (Q13490 whole entry, looked up, one chain of several): as the sequence (Q13490 whole entry, looked up, one chain of several) above

For assay [7] the target is unchanged. The experiment in a line: Induction of AR/cIAP1 interaction in human 22Rv1 cells assessed as ubiquitin proteasome system mediated androgen receptor protein degradation at 3 uM in presence of 1-benzyl-4-(4-cyanophenyl)-2,5-dimethyl-1H-pyrrole-3-carbonitrile after 6 hrs by Western blot analysis. In kind it is cell-based. The essentials:
as §1
Target sequence in this assay (Q13490 whole entry, looked up, one chain of several): as the sequence (Q13490 whole entry, looked up, one chain of several) above

For assay [8] the target is unchanged. Briefly: Induction of AR/cIAP1 interaction in human 22Rv1 cells assessed as ubiquitin proteasome system mediated androgen receptor protein degradation at 3 uM in presence of N-((1S)-1-Cyclohexyl-2-((2S)-2-(4-(3-methoxybenzoyl)-1,3-thiazol-2-yl)pyrrolidin-1-yl)-2-oxoethyl)-N2-methyl-L-alaninamide after 6 hrs by Western blot analysis. Format: cell-based. The essentials: as §1
Target sequence in this assay (Q13490 whole entry, looked up, one chain of several): as the sequence (Q13490 whole entry, looked up, one chain of several) above

For assay [9] the target is unchanged. The experiment in a line: Induction of AR/cIAP1 interaction in human 22Rv1 cells assessed as ubiquitin proteasome system mediated androgen receptor protein degradation at 30 uM in presence of methyl (2S)-2-(((2S,3R)-3-amino-2-hydroxy-4-phenylbutanoyl)amino)-4-methylpentanoate after 6 hrs by Western blot analysis. Format: cell-based. The essentials:
as §1
Target sequence in this assay (Q13490 whole entry, looked up, one chain of several): as the sequence (Q13490 whole entry, looked up, one chain of several) above

For assay [10] the target is unchanged. The experiment in a line: Induction of AR/cIAP1 interaction in human 22Rv1 cells assessed as ubiquitin proteasome system mediated androgen receptor protein degradation at 3 uM after 6 hrs by Western blot analysis. In kind it is cell-based. In a few lines:
as §1

Consider `CN[C@@H](C)C(=O)N[C@H](C(=O)N1CCC[C@H]1c1nc(C(=O)c2cccc(OCCOCCOCCOCCOc3ccccc3Cn3c(C)c(C#N)c(-c4ccc(C#N)cc4)c3C)c2)cs1)C1CCCCC1`, for which the result in [1] was inactive. Turning to `Cc1c(C#N)c(-c2ccc(C#N)cc2)c(C)n1Cc1ccc(C(=O)O)cc1`, at Androgen receptor [2], the pIC50 is 8.85. As for `Cc1nn(-c2ccc(C#N)c(C(F)(F)F)c2)c(C)c1Cc1ccc(C(=O)NCCOCCOCCOCCNC(=O)[C@H](CC(C)C)NC(=O)[C@@H](O)[C@H](N)Cc2ccccc2)cc1`, the pIC50 at Androgen receptor [3] was 6.72. Further, in [4], the DC50 is 11700 nM. Regarding `CN[C@@H](C)C(=O)N[C@H](C(=O)N1CCC[C@H]1c1nc(C(=O)c2cccc(OCCOCCOCCNC(=O)c3ccc(Cn4c(C)c(C#N)c(-c5ccc(C#N)cc5)c4C)cc3)c2)cs1)C1CCCCC1`, in assay [5], the MED stood at 3 µM. The result in [1] was Active.

Take `Cc1c(C#N)c(-c2ccc(C#N)cc2)c(C)n1Cc1ccc(C(=O)NCCOCCOCCOCCNC(=O)[C@H](CC(C)C)NC(=O)[C@@H](O)[C@H](N)Cc2ccccc2)cc1`: the MED in assay [5] came to 30 µM. Besides, at Androgen receptor [3], the pIC50 was 7.57. Besides, the result in assay [6] was Active. In addition, in assay [4], the half-maximal degradation concentration (DC50) came out at 21600 nM. As for `CN[C@@H](C)C(=O)N[C@H](C(=O)N1CCC[C@H]1c1nc(C(=O)c2cccc(OC)c2)cs1)C1CCCCC1`, in assay [7], the outcome was inactive. On to `Cc1c(C#N)c(-c2ccc(C#N)cc2)c(C)n1Cc1ccccc1`, for which the result in assay [8] and in assay [9] was inactive. Regarding `CC(C)C[C@H](NC(=O)[C@@H](O)[C@H](N)Cc1ccccc1)C(=O)NCCOCCOCCOCCNC(=O)c1ccc(S(=O)(=O)CC(C)(O)C(=O)Nc2ccc(C#N)c(C(F)(F)F)c2)cc1` (some centres undefined), at Androgen receptor [3], the pIC50 was 5.96. Besides, the DC50 in [4] is above 30000 nM.

`Cc1nn(-c2ccc(C#N)c(Cl)c2)c(C)c1CCc1ccc(C(=O)NCCOCCOCCOCCNC(=O)[C@H](CC(C)C)NC(=O)[C@@H](O)[C@H](N)Cc2ccccc2)cc1` gave a negative logarithm of the IC50 (pIC50) on Androgen receptor [3] of 6.72. Besides, the DC50 in [4] came to 20500 nM. On to `CN[C@@H](C)C(=O)N[C@H](C(=O)N1CCC[C@H]1c1nc(C(=O)c2cccc(OCCOc3cccc(OCCOc4ccc(Cn5c(C)c(C#N)c(-c6ccc(C#N)cc6)c5C)cc4)c3)c2)cs1)C1CCCCC1`, for which the result in [1] was inactive. As for `Cc1nn(-c2ccc(C#N)c(Cl)c2)c(C)c1CCc1ccc(C(=O)O)cc1`, the pIC50 on Androgen receptor [2] was 7.28. On to `CN[C@@H](C)C(=O)N[C@H](C(=O)N1CCC[C@H]1c1nc(C(=O)c2cccc(OCCOc3ccccc3OCCOc3ccc(Cn4c(C)c(C#N)c(-c5ccc(C#N)cc5)c4C)cc3)c2)cs1)C1CCCCC1`, for which, in assay [1], the result was inactive. Regarding `CN[C@@H](C)C(=O)N[C@H](C(=O)N1CCC[C@H]1c1nc(C(=O)c2cccc(OCCOCCOCCOc3ccc(Cn4c(C)c(C#N)c(-c5ccc(C#N)cc5)c4C)cc3)c2)cs1)C1CCCCC1`, the outcome in assay [10] was Active. As to `CN[C@@H](C)C(=O)N[C@H](C(=O)N1CCC[C@H]1c1nc(C(=O)c2cccc(OCCOCCOCCOCCOc3cccc(Cn4c(C)c(C#N)c(-c5ccc(C#N)cc5)c4C)c3)c2)cs1)C1CCCCC1`, in assay [1], the result was Active. For the compound `CN[C@@H](C)C(=O)N[C@H](C(=O)N1CCC[C@H]1C(=O)N[C@H](C(=O)NCCOCCOCCOCCNC(=O)c1ccc(Cn2c(C)c(C#N)c(-c3ccc(C#N)cc3)c2C)cc1)C(c1ccccc1)c1ccccc1)C1CCCCC1`, in assay [5], the MED is 20 µM. On Androgen receptor [3], `Cc1nn(-c2ccc(C#N)cc2Cl)c(C)c1Cc1ccc(C(=O)NCCOCCOCCOCCNC(=O)[C@H](CC(C)C)NC(=O)[C@@H](O)[C@H](N)Cc2ccccc2)cc1` gave a pIC50 below 5.00. For the same compound, the DC50 in [4] is above 30000 nM. Regarding `CN[C@@H](C)C(=O)N[C@H](C(=O)N1CCC[C@H]1c1nc(C(=O)c2cccc(OCCOc3ccc(OCCOc4ccc(Cn5c(C)c(C#N)c(-c6ccc(C#N)cc6)c5C)cc4)cc3)c2)cs1)C1CCCCC1`, the outcome in assay [1] was inactive. The same measure, in the same setting: to `CN[C@@H](C)C(=O)N[C@H](C(=O)N1CCC[C@H]1c1nc(C(=O)c2cccc(OCCOCCOCCOCC#Cc3ccc(Cn4c(C)c(C#N)c(-c5ccc(C#N)cc5)c4C)cc3)c2)cs1)C1CCCCC1` belongs “Active”. Regarding `CN[C@@H](C)C(=O)N[C@H](C(=O)N1CCC[C@H]1c1nc(C(=O)c2cccc(OCCOCCOCCOCCOCCOc3ccc(Cn4c(C)c(C#N)c(-c5ccc(C#N)cc5)c4C)cc3)c2)cs1)C1CCCCC1`, the result in assay [10] was Active. For the compound `CN[C@@H](C)C(=O)N[C@H](C(=O)N1CCC[C@H]1c1nc(C(=O)c2cccc(OCCOCCOCCOCCCc3ccc(Cn4c(C)c(C#N)c(-c5ccc(C#N)cc5)c4C)cc3)c2)cs1)C1CCCCC1`, the outcome in [1] was Active.
